Measurements as given in ChEMBL document CHEMBL3600383, “A new polyoxygenated cyclohexene and a new megastigmane glycoside from Uvaria grandiflora” (Bioorg Med Chem Lett, 2015).

Assays:
Type in all cases: functional, cell-based
[1] = system: MDA-MB-231; test: Cytotoxic activity against human MDA-MB-231 cells assessed as inhibition of cell growth incubated for 48 hrs by SRB method; conditions: MDA-MB-231, 48 h
Outline: (§1)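 Sulforhodamine B growth-inhibition assay run as part of a panel of nine human cancer cell lines. Potency is reported as IC50 in µM.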

[2] = system: SW480; test: Cytotoxic activity against human SW480 cells assessed as inhibition of cell growth incubated for 48 hrs by SRB method; conditions: SW480, 48 h; outline: as §1
[3] = system: Lu1; test: Cytotoxic activity against human Lu1 cells assessed as inhibition of cell growth incubated for 48 hrs by SRB method; conditions: Lu1, 48 h; outline: as §1
[4] = Cytotoxic activity against human MKN7 cells assessed as inhibition of cell growth incubated for 48 hrs by SRB method; conditions: MKN-7, 48 h; outline: as §1
[5] = system: KB; test: Cytotoxic activity against human KB cells assessed as inhibition of cell growth incubated for 48 hrs by SRB method; outline: as §1
[6] = system: HL-60; test: Cytotoxic activity against human HL60 cells assessed as inhibition of cell growth incubated for 48 hrs by SRB method; conditions: HL-60, 48 h; outline: as §1
[7] = system: HepG2; test: Cytotoxic activity against human HepG2 cells assessed as inhibition of cell growth incubated for 48 hrs by SRB method; conditions: HepG2, 48 h; outline: as §1
[8] = system: LNCaP; test: Cytotoxic activity against human LNCAP cells assessed as inhibition of cell growth incubated for 48 hrs by SRB method; outline: as §1
[9] = system: SK-MEL-2; test: Cytotoxic activity against human SK-MEL-2 cells assessed as inhibition of cell growth incubated for 48 hrs by SRB method; conditions: SK-MEL-2, 48 h
Outline: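 Sulforhodamine B growth-inhibition assay, run in parallel across a panel of nine human cancer cell lines. Potency is reported as IC50 in µM.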

Compound | IC50 [1] | IC50 [2] | IC50 [3] | IC50 [4] | IC50 [5] | IC50 [6] | IC50 [7] | IC50 [8] | IC50 [9]
C[C@@H]1O[C@@H](O[C@H]2[C@H](O[C@H]3CO[C@@H](O[C@H]4CC[C@]5(C)[C@H]6CC[C@]78OC[C@@]9(CC[C@](C)(C=O)C[C@H]97)[C@H](O)C[C@@]8(C)[C@]6(C)CC[C@H]5C4(C)C)[C@H](O[C@@H]4O[C@H](CO)[C@@H](O)[C@H](O)[C@H]4O)[C@H]3O)O[C@H](CO)[C@@H](O)[C@@H]2O)[C@H](O)[C@H](O)[C@H]1O [ARDISIACRISPIN B] | 11.8 µM | 1.24 µM | 1.41 µM | 1.27 µM | 1.6 µM | 22.6 µM | 1.53 µM | 9.7 µM | 
Cc1c2ccncc2c(C)c2c1[nH]c1ccccc12 [ELLIPTECINE] | 3.21 µM | 3.17 µM | 2.72 µM | 3.82 µM | 3.98 µM | 2.93 µM | 3.5 µM | 3.21 µM | 1.14 µM
O=C(OC[C@@]1(O)C(=O)C=C[C@@H](O)[C@@H]1O)c1ccccc1 | 64.1 µM | 11.3 µM | 4.68 µM | 8.63 µM | 13.3 µM | 6.22 µM | 13.1 µM | 45.4 µM | 3.63 µM
